Screening data from PubChem BioAssay.
This is a sample that favours compounds with a hit; in the whole collection about 2.9% have one here.
Dynein cargo inh: blocks dynein driven cargo transport along microtubules. z-score, hits read low. hit rate 0.47% among 220,000. AID 1381. 3617.4 mouse cells, GR-EGFP nuclear translocation imaging; test concentration mostly 20 µM; stimulated with dexamethasone, 1 µM; hits give low values;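 active = plate z-score of nuclear minus cytoplasmic receptor signal below a set negative limit, without overly bright fluorescence or cell loss, cut at about -3.5 in these data, passing the limit was not always enough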;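 note: z-score of nuclear minus cytoplasmic ring GR-EGFP intensity difference per well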
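Medium: Induction medium lacking tetracycline, stripped serum | Probe or stimulus: 1.0 µM final dexamethasone stimulus | Schedule: 48 h induction, then 1 h compound, then 30 min agonist, 37 °C | Signal: Automated 10x imaging of fixed Hoechst-stained cells | Evaluation: Per-cell GR-EGFP intensity, nucleus versus surrounding cytoplasmic ring, well-averaged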
MEKK2wt PB1 HTS: raises or lowers MEK5 binding to wildtype human MEKK2 PB1 domain; Q9Y2U5; hit rate 1.1% among 290,000; AID 1531; binding response (% of control), % at 10 µM; bead flow cytometry, Alexa488-MEK5 binding to MEKK2 WT; actives lie on both sides; in the data active = binding response below about 67% or above about 130%
B2AR ag: human beta-2 adrenergic receptor agonism by FAP. response, % (no concentration beside the values). AID 504454. Am2.2-beta2AR cells, FAP receptor internalization, flow cytometry. hit rate 0.43% among 340,000;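 active = response above a set limit, near 3 SD of response in nonfluorescent compounds, cut at about 42% in these data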
Target sequence (P07550 whole entry, looked up): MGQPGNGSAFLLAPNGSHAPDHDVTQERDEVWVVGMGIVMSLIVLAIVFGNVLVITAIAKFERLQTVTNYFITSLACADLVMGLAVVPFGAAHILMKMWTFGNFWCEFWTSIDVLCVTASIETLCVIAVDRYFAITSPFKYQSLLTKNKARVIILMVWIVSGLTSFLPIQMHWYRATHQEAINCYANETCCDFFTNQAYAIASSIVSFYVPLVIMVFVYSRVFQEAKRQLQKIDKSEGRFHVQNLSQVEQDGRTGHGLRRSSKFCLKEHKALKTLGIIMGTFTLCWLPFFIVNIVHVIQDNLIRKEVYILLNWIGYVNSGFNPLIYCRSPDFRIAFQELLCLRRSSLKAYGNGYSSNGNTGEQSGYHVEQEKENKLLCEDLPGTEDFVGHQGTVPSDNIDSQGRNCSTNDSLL
ATG4B inh: ATG4B (human) cysteine protease inhibition. Q9Y4P1. ATG4B cleavage of LC3-PLA2, NBD-HPC fluorescence, 1 h. inhibition, % at 8.33 µM. hit rate 0.51% among 340,000; in the data active = inhibition above about 40%
MEKK3 PB1 HTS: modulators (inhibitors or enhancers) of MEK5 binding to human MEKK3 PB1 domain | bead-based flow cytometry, Alexa488-MEK5 binding to MEKK3; actives lie on both sides; 0 = blocked by unlabeled MEK5, 100 = vehicle | AID 1529 | binding response (% of control), % at 10 µM | Q99759 | hit rate 1.4% among 290,000;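 active = binding response more than 3 SD above or below the average of its plate-row segment, actives on both sides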;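 note: Alexa488 bead fluorescence after subtracting the streptavidin-only scavenger bead signal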
MEKK2 mut-MEK5: signal of MEK5 binding to mutant human MEKK2 PB1 domain. percent response, % at 10 µM. AID 1530. bead flow cytometry, Alexa488-MEK5 binding to MEKK2 mutant. hit rate 0.35% among 290,000; in the data active = percent response above about 24%, passing the limit was not always enough
MEKK2wt confirm: raises or lowers MEK5 binding to wildtype human MEKK2, retest | shares compounds with MEKK3 PB1 HTS | bead flow cytometry, Alexa488-MEK5 binding to MEKK2 WT; actives lie on both sides | binding response (% of control), % at 10 µM | hit rate 2.4% among 5,900; in the data active = binding response below about 16% or above about 210%; inactive = in between
MEKK2mut confirm: signal of MEK5 binding to mutant human MEKK2, retest. shares compounds with MEKK3 PB1 HTS. bead flow cytometry, Alexa488-MEK5 binding to MEKK2 mutant. percent response, % at 10 µM. hit rate 2% among 5,900; in the data active = percent response mostly above about 71%, no sharp cut-off; inactive = mostly below about 38%;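 note: higher means compound restores mutant binding toward wildtype level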
MEKK3-MEK5 inh: MEKK3-MEK5 PB1 inhibition, single concentration confirmation | shares compounds with MEKK3 PB1 HTS | bead flow cytometry, Alexa488-MEK5 binding to MEKK3; hits give low values | binding response (% of control), % at 10 µM | hit rate 1.8% among 5,900;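 active = binding response below 72% of control, or above a set upper limit, though filed actives all read lower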;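 note: 100% = DMSO only wells and 0% = binding blocked by excess unlabeled MEK5; lower values mean stronger disruption of MEK5 binding to MEKK3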
An asterisk follows results filed as active; . = not tested or not shown; [ ] = remark or other dose.

SMILES	Dynein cargo inh	MEKK2wt PB1 HTS	B2AR ag	ATG4B inh	MEKK3 PB1 HTS	MEKK2 mut-MEK5	MEKK2wt confirm	MEKK2mut confirm	MEKK3-MEK5 inh
OCCSc1nc2ccccc2n1CCOc1ccccc1	-0.24	104	-4	-11	102	4	.	.	.
COc1cc(C(=S)N2CCOCC2)cc(OC)c1O	0.27	57	2	-5	42*[inhibitor]	-17	109	15	107
CCN(CC)CCCNC(=O)c1oc2ccc(S(=O)(=O)N3CC(C)CC(C)C3)cc2c1C (stereo not drawn)	.	117	12	-7	102	13	.	.	.
Cn1cccc1CC(=O)NNC(=O)Nc1cccc(Cl)c1	0.11	105	0	-4	129*	-1	106	5	104
Cc1[nH]c2ccccc2c1C=NNC(=O)c1cc(-c2cccnc2)nc2ccccc12	.	.	7	-8	.	.	.	.	.
CCN1CCN(c2ccc(NC(=O)CCc3c(C)nc4c(-c5ccccc5)c(C)nn4c3C)cc2)CC1	-1.2	138*	14	.	107	23	113	13	94
CC1(C(=O)NCc2ccccn2)C=CCN1C(=O)c1ccccc1 (stereo not drawn)	-0.8	65	0	-11	50*[inhibitor]	1	114	12	110
CN(C)CCNc1nc2sc3c(c2c(=O)n1CCc1ccccc1)CCCCC3	1.1	128	10	-4	100	4	.	.	.
O=C(NC(=S)Nc1ccc(CN2CCOCC2)cc1)c1cccc([N+](=O)[O-])c1	-0.43	105	27	1	145*	-1	106	2	105
C#CCOCCOCCOCCNc1nc(N2CCN(C(=O)C(Cc3ccc(O)cc3)n3cc(C(N)CC(C)C)nn3)CC2)nc(N2CCN(C(=O)C(Cc3cc4ccccc4[nH]3)n3cc(C(N)C(C)CC)nn3)CC2)n1 (stereo not drawn)	-0.65	239*	.	.	111	118*	237*	89*	106
CCOC(=O)c1c(-c2ccc(C)o2)csc1NC(=O)CN1CCN(CC)CC1	-2.1	106	-5	-22	83	-2	.	.	.
O=C(CSc1nc2ccccc2c(=O)n1-c1ccccc1)N1CCc2ccccc2C1	-1.1	84	-7	23	88	-3	.	.	.
Cc1nc(NCc2ccc3c(c2)OCO3)c2oc3ccccc3c2n1	-1.3	81	5	-8	70*[inhibitor]	-15	100	-1	98
COc1ccc(OCC(=O)N/N=C/c2ccsc2)cc1	0.1	104	-5	0	140*	0	105	8	101
COC(=O)C1=C(C(=O)OC)[C@@H]2N(C)c3ccc(OC)cc3[C@@]23C[C@@H](C(=O)OC)N(C(=O)NC2CCCCC2)C3=N1	.	3.0*[inhibitor]	-3	-10	2.0*[inhibitor]	-24	100	-2	103
O=C(O)c1cccc(C(=O)O)c1Br	.	152*	-9	-1	109	11	104	6	98
Nc1nonc1C(=O)NCCNCc1cc(Br)ccc1OCc1ccc(F)cc1	-0.16	121	-2	-14	108	10	.	.	.
Cc1cc[n+](-c2[nH]c(=O)sc2/C=N/NC([S-])=Nc2ccccc2)cc1	-0.41	97	31	3	86	-1	.	.	.
O=C(CCNC(=O)c1ccc(Cl)cc1)Nc1ccccc1N1CCCCC1	.	.	-12	7	.	.	.	.	.
COC(=O)[C@]1(C)N[C@H](CN(C)C(=O)c2ccc(F)cc2)[C@@H]2C(=O)N(C)C(=O)[C@@H]21	.	.	4	-8	.	.	.	.	.
CCC(C)(CC(=O)O)CC(=O)Nc1cc(C(F)(F)F)cc(C(F)(F)F)c1 (stereo not drawn)	-0.96	90	4	3	82	-7	.	.	.
COc1ccc(Cl)cc1NC(=O)C1Cc2cc(S(=O)(=O)N3CCCC3)ccc2N1C(C)=O (stereo not drawn)	.	106	10	-6	104	5	.	.	.
Cc1nn(C)c(=O)n1N(C)c1ncc(C(F)(F)F)cc1Cl	0.21	114	1	-5	139*	3	90	-4	97
